Experiment [1] in a line: Cytotoxicity against mouse B16F0 cells after 3 days by MTT assay. The experiment is classed as functional, cell-based. Conditions: B16F0, 72 h. A digest of the protocol: (§1)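 Murine tumour cells under continuous drug exposure for 3 days. Growth inhibition measured by MTT assay. IC50 is the concentration inhibiting growth by 50%.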
On the technique in general: Formazan colour is commonly taken as a measure of viable cells.

In a further experiment the test system is Plasmodium falciparum. The experiment is described as follows: Antimicrobial activity against Plasmodium falciparum infected in human erythrocytes assessed as growth inhibition. The experiment is classed as functional, organism-based. Put shortly:
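P. falciparum grown in human erythrocytes at 3–5% hematocrit in complete medium. In vitro growth assay at six concentrations, in triplicate, in three independent experiments.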

The subject of the next experiment is Leishmania donovani. Put plainly: Antimicrobial activity against promastigotes of Leishmania donovani assessed as inhibition of cell proliferation after 72 hrs by alamar blue assay. The experiment is classed as functional, organism-based. Put shortly: (§2)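 Promastigotes at 5 × 10^4 cells/well in DME-L medium with 10% heat-inactivated FBS, hemin, xanthine and penicillin-streptomycin. Exposed to 0.03 nM to 64 µM compound for 72 h at 26 °C. Alamar blue added, incubated 15 h, dye reduction read by fluorescence ex 530/em 590 nm.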
For orientation: The colour change of resazurin is a common sign of viable cells or microbes.

The test system of another experiment is L1210. Put plainly: Cytotoxicity against mouse L1210 cells after 3 days by MTT assay. The experiment is classed as functional, cell-based. The note with it: L1210, 72 h. A digest of the protocol:
as §1

The test system of the next experiment is Nucleic Acid. Put plainly: Binding affinity to pUC18 DNA assessed as DNA alkylating activity after 5 hrs by thermal cleavage assay. The experiment is classed as nucleic-acid assay. Conditions: Escherichia coli. A digest of the protocol: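 PCR probe from the 749–956 region of pUC18. DNA precipitated and lyophilised, then heated at 90 °C for 30 min in sodium citrate buffer (pH 7.2) to cleave at alkylated adenines. Fragments resolved by electrophoresis.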

For another experiment, the system named is Trypanosoma brucei. Put plainly: Antimicrobial activity against procyclic form of Trypanosoma brucei 427 assessed as inhibition of cell proliferation after 72 hrs by alamar blue assay. The note with it: Trypanosoma brucei, 427, 72 h. The experiment is classed as functional, organism-based. A digest of the protocol:
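T. brucei 427 procyclic forms grown in SDM 79 medium with 0.03 nM to 64 µM compound for 72 h at 26 °C. Proliferation read by Alamar blue reduction after a further 15 h, fluorescence ex 530/em 590 nm.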

For the next experiment, the system named is Leishmania mexicana. The experiment is described as follows: Antimicrobial activity against promastigotes of Leishmania mexicana assessed as inhibition of cell proliferation after 72 hrs by alamar blue assay. The experiment is classed as functional, organism-based. A digest of the protocol: as §2

The values that follow come from ChEMBL document CHEMBL1250434, “A novel achiral seco-cyclopropylpyrido[e]indolone (CPyI) analog of CC-1065 and the duocarmycins: synthesis, DNA interactions, in vivo anticancer and anti-parasitic evaluation” (Bioorg Med Chem, 2010).

The term IC50 denotes the concentration that gives 50% inhibition. For `COc1cc2cc(C(=O)Nc3cc(N)c4ccccc4c3CCCl)[nH]c2c(OC)c1OC` [CENTANAMYCIN], the IC50 in experiment [1] amounted to 27 nM; in the experiment with Plasmodium falciparum, 1.8 nM; in the experiment with Leishmania donovani, 13 nM; with L1210, 55 nM; in the experiment on Trypanosoma brucei it was 1.9 nM; with Leishmania mexicana it was 1020 nM. In addition, the Activity entry with Nucleic Acid is “Dose-dependent effect”.
